Results published in ChEMBL document CHEMBL1132179, “Design, synthesis, and biological evaluation of novel non-piperazine analogues of 1-[2-(diphenylmethoxy)ethyl]- and 1-[2-[bis(4-fluorophenyl)methoxy]ethyl]-4-(3-phenylpropyl)piperazines as dopamine transporter inhibitors” (J Med Chem, 1999).

Assays:
[1] = molecular target: T1, Sodium-dependent dopamine transporter (Homo sapiens, UniProt Q01959); assay: Inhibition of [3H]DA uptake in HEK cells expressing dopamine transporter; type: functional, cell-based, HEK293
T1 sequence (Q01959 whole entry): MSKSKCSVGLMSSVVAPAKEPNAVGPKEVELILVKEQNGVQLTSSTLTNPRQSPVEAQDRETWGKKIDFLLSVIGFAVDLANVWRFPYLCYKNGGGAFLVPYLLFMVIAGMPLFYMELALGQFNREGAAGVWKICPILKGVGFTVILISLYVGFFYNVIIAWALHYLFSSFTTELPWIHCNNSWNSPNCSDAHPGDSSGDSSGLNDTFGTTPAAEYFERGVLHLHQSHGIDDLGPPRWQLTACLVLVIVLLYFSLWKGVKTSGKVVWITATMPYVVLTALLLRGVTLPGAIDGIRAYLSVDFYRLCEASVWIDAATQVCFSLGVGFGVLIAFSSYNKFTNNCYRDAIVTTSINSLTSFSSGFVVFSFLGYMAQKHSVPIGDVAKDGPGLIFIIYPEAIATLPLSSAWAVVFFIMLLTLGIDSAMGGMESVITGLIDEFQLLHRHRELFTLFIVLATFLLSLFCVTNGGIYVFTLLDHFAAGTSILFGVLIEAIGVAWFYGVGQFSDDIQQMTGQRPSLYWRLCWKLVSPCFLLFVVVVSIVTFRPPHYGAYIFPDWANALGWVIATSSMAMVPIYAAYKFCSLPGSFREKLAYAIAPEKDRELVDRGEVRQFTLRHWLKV
Summary of the method: (§1)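 Confluent transfected HEK 293 cells washed in PBS, scraped and suspended. Suspension preincubated with drug 10 min at 25 °C in Krebs HEPES, then [3H]DA or [3H]5-HT (20 nM final) added for another 10 min. Ended by filtration onto GF/C filters presoaked in 0.05% poly(ethylenimine), counting. Six drug concentrations, triplicate; IC50 reported.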

[2] = molecular target: T1, Sodium-dependent dopamine transporter; assay: Inhibition of [125I]RTI-55 binding at Dopamine transporter (DAT) expressed in HEK cells; type: cell-based, HEK293
Summary of the method: (§2)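 Membranes from transfected HEK 293 cells (lysed in 2 mM HEPES/1 mM EDTA, pelleted at 30000g, resuspended in 0.32 M sucrose), ~15 μg protein per tube. GF/C filtration, counting. Duplicate competition curves; IC50 converted to Ki by Cheng–Prusoff.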

[3] = molecular target: T2, Sodium-dependent noradrenaline transporter (Homo sapiens, UniProt P23975); assay: Inhibition of [3H]- NE uptake in HEK cells expressing norepinephrine transporter; type: functional, cell-based, HEK293
T2 sequence (P23975 whole entry): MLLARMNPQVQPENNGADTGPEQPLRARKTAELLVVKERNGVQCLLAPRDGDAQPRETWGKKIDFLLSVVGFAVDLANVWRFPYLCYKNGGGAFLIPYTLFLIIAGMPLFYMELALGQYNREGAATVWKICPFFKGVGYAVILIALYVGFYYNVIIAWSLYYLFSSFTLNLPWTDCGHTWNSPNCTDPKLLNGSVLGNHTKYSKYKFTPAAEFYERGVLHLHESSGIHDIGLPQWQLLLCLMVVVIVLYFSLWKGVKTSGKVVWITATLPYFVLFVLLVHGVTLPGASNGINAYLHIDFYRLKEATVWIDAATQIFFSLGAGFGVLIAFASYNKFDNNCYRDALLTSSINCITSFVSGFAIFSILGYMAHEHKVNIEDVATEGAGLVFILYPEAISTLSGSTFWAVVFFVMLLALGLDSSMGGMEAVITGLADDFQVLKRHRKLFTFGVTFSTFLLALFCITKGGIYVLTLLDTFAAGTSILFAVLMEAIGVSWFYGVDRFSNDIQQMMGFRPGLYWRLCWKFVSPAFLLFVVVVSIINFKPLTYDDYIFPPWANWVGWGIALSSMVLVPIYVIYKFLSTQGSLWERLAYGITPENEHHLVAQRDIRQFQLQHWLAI

[4] = molecular target: T3, Sodium-dependent serotonin transporter (Homo sapiens, UniProt P31645); assay: Ratio between [3H]5-HT reuptake and SERT binding; type: functional
Target sequence in this assay (P31645 whole entry, looked up): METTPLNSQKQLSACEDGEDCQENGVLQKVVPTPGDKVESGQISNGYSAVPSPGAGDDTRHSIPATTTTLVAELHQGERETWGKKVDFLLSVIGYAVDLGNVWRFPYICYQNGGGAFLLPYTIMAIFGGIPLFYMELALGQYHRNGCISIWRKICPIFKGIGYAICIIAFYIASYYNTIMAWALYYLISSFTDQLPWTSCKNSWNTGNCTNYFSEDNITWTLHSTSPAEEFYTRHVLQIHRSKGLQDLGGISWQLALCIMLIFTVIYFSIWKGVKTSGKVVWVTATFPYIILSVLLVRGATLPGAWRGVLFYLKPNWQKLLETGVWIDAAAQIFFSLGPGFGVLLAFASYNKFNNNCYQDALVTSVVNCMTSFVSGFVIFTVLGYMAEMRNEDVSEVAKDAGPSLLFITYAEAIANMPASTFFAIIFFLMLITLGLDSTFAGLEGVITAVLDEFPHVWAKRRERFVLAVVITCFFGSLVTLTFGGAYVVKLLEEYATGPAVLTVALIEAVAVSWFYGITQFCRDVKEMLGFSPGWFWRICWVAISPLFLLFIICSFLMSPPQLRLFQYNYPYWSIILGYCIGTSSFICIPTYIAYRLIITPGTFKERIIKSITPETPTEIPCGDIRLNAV

[5] = molecular target: T2, Sodium-dependent noradrenaline transporter; assay: Inhibition of [125I]RTI-55 binding to norepinephrine transporter (NET) expressed in HEK cells; type: cell-based, HEK293
[6] = molecular target: T3, Sodium-dependent serotonin transporter; assay: Inhibition of [3H]- 5-HT uptake in HEK cells expressing serotonin transporter; type: functional, cell-based, HEK293; summary of the method: as §1
Target sequence in this assay (P31645 whole entry): as the sequence (P31645 whole entry, looked up) above

[7] = molecular target: Monoamine transporters; serotonin & dopamine (Homo sapiens) (UniProt P31645+Q01959); assay: Selectivity ratio between serotonin and dopamine transporters; type: protein assay
Sequence of Monoamine transporters; serotonin & dopamine (Homo sapiens) (P31645 whole entry, looked up): as above
Sequence of Monoamine transporters; serotonin & dopamine (Homo sapiens) (Q01959 whole entry, looked up): as the sequence (Q01959 whole entry) above

[8] = molecular target: T1, Sodium-dependent dopamine transporter; assay: Ratio between [3H]DA reuptake and DAT binding; type: functional
[9] = molecular target: Monoamine transporters; Norepinephrine & dopamine (Homo sapiens) (UniProt Q01959+P23975); assay: selectivity ratio between noradrenaline and dopamine transporter binding; type: protein assay
Sequence of Monoamine transporters; Norepinephrine & dopamine (Homo sapiens) (P23975 whole entry, looked up): as the sequence (P23975 whole entry) above
Sequence of Monoamine transporters; Norepinephrine & dopamine (Homo sapiens) (Q01959 whole entry, looked up): as the sequence (Q01959 whole entry) above

[10] = molecular target: T3, Sodium-dependent serotonin transporter; assay: Inhibition of [125I]RTI-55 binding to serotonin transporter (SERT) expressed in HEK cells; type: cell-based, HEK293; summary of the method: as §2
Target sequence in this assay (P31645 whole entry): as the sequence (P31645 whole entry, looked up) above

[11] = molecular target: T2, Sodium-dependent noradrenaline transporter; assay: Compound was tested for its affinity by the inhibition of [125I]RTI-55 binding at norepinephrine transporter (NET) transfected in HEK cells; type: cell-based, HEK293
Summary of the method: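 Membranes from HEK 293 cells transfected with NET (lysed in 2 mM HEPES/1 mM EDTA, pelleted at 30000g, resuspended in 0.32 M sucrose), ~15 μg protein, preincubated with drug 10 min. Then [125I]RTI-55 (40–80 pM final) added in Krebs HEPES, 90 min at room temperature in dark. Filtration, counting. Competition in duplicate; IC50 converted to Ki by Cheng–Prusoff. Final DMSO 0.01%.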

| SMILES | IC50 [1] | Ki [2] | IC50 [3] | Ratio [4] | Ki [5] | IC50 [6] | Selectivity ratio [7] | Ratio [8] | Selectivity ratio [9] | Ki [10] | Ki [11] |
| --- | --- | --- | --- | --- | --- | --- | --- | --- | --- | --- | --- |
| O=C(/C=C/c1ccc(Br)cc1)NCCNCCOC(c1ccc(F)cc1)c1ccc(F)cc1 | 1380 nM | 510 nM | > 10000 nM | 7.6 | 1760 nM | 4500 nM | 1.2 | 2.7 | 3.5 | 590 nM |  |
| CN(CCOC(c1ccccc1)c1ccccc1)CCN(C)CCc1ccc(F)cc1 | 119 nM | 30 nM | 279 nM | 1.9 | 370 nM | 1050 nM | 18.3 | 4 | 12.3 | 550 nM |  |
| O=C1CN(CCOC(c2ccccc2)c2ccccc2)CCN1CCCc1ccccc1 | > 10 nM | 8200 nM | > 10 nM | > 1.7 |  | > 10 nM | 0.7 | > 1.2 | 1 | 5900 nM | 5850 nM |
| O=C1CN(CCc2ccccc2)CCN1CCOC(c1ccc(F)cc1)c1ccc(F)cc1 | > 10000 nM | 1430 nM | > 10000 nM | > 34.5 | 7050 nM | 3940 nM | 0.1 | > 1.7 | 4.9 | 114 nM |  |
| CN(CCCc1ccccc1)CCCN(C)CCOC(c1ccccc1)c1ccccc1 | 237 nM | 122 nM | 143 nM | 3.9 | 30 nM | 1700 nM | 3.6 | 1.9 | 0.2 | 438 nM |  |
| O=C(Cc1ccccc1)NCCNCCOC(c1ccc(F)cc1)c1ccc(F)cc1 | 80 nM | 54 nM | 399 nM | 2.3 | 604 nM | 1300 nM | 10.3 | 1.5 | 11.2 | 556 nM |  |

Further molecules by falling IC50 [1], results first:

| IC50 [1] | Ki [2] | IC50 [3] | Ratio [4] | Ki [5] | IC50 [6] | Selectivity ratio [7] | Ratio [8] | Selectivity ratio [9] | Ki [10] | SMILES | Ki [11] |
| --- | --- | --- | --- | --- | --- | --- | --- | --- | --- | --- | --- |
| 830 nM | 26 nM | 2600 nM | > 13 | 261 nM | > 10000 nM | 30.1 | 32.4 | 10.2 | 770 nM | CN(CCOC(c1ccc(F)cc1)c1ccc(F)cc1)CCN(C)CCOC(c1ccc(F)cc1)c1ccc(F)cc1 |  |
| 349 nM | 322 nM | 210 nM | 1.1 | 194 nM | 1700 nM | 4.7 | 1.1 | 0.6 | 1530 nM | CN(CCCN(C)CCc1ccccc1)CCOC(c1ccccc1)c1ccccc1 |  |
| 90 nM | 51 nM | 205 nM | 2.2 | 545 nM | 1140 nM | 10.3 | 1.8 | 10.7 | 523 nM | O=C(CCc1ccccc1)NCCNCCOC(c1ccc(F)cc1)c1ccc(F)cc1 |  |
| 73 nM | 61 nM | 192 nM | 1.1 | 477 nM | 1230 nM | 18.8 | 1.2 | 7.8 | 1150 nM | O=C(Cc1ccccc1)NCCCNCCOC(c1ccc(F)cc1)c1ccc(F)cc1 |  |
| 68 nM | 28 nM | 116 nM | 2 | 82 nM | 249 nM | 4.5 | 2.4 | 2.9 | 125 nM | Fc1ccc(C(OCCNCCCNCCc2ccccc2)c2ccc(F)cc2)cc1 |  |
| 47 nM | 54 nM | 299 nM | 5.7 | 844 nM | 1990 nM | 6.5 | 0.9 | 15.6 | 351 nM | O=C(Cc1ccc(F)cc1)NCCNCCOC(c1ccc(F)cc1)c1ccc(F)cc1 |  |
